According to publication PMC5959779 (ACS chemical biology, 2018):
Read-outs that look alike come from different tables or passages of the source. One block for each molecule: values may come before it. Peptide text beside a SMILES is read from it. * marks the point of attachment. Cbz = O=C(OCc1ccccc1)*; CH2F = FC*

Columns and labels:
caspase-8 wild-type = experiment: differential scanning fluorimetry thermal stability; assay type: binding; conditions: DSF; for TM Values, Wild Type: zinc salts at 50 μM
caspase-8 C360A = experiment: as above; assay type: binding; conditions: DSF; for TM Values, C360A: zinc salts at 50 μM; for effect on Tm of caspase-8 C360A: incubation with other metals
caspase-8 [1] = target: T1, caspase-8 (Homo sapiens, UniProt Q14790); experiment: caspase-8 cleavage of fluorogenic tetrapeptide substrate LEHD-AMC; assay type: biochemical
T1 sequence (Q14790 217-374 limits assumed): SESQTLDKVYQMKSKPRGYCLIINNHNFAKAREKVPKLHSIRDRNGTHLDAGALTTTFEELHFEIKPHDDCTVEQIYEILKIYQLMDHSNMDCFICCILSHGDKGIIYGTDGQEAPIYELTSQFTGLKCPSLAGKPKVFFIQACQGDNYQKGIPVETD
T1 sequence (Q14790 385-479 limits assumed): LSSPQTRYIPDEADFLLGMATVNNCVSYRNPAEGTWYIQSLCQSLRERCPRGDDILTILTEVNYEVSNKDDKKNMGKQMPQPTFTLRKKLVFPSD

caspase-8 [2] = target: T1, caspase-8; experiment: caspase-8 cleavage of procaspase-7; assay type: biochemical; conditions: metal panel
caspase-3 [3] = target: T2, caspase-3 (Homo sapiens, UniProt P42574); experiment: caspase-3 cleavage of fluorogenic tetrapeptide substrate DEVD-AMC; assay type: biochemical
T2 sequence (P42574 29-175 limits assumed): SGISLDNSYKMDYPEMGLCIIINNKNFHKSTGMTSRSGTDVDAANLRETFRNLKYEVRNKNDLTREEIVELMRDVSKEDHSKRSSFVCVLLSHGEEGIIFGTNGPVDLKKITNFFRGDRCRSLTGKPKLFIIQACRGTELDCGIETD
T2 sequence (P42574 176-277 limits assumed): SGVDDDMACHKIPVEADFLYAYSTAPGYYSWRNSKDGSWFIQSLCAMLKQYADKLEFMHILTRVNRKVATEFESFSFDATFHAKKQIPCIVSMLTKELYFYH

caspase-7 [4] = target: T3, caspase-7 (Homo sapiens, UniProt P55210); experiment: caspase-7 cleavage of protein substrate PAK2, metal panel; assay type: biochemical
T3 sequence (P55210 24-198 limits assumed): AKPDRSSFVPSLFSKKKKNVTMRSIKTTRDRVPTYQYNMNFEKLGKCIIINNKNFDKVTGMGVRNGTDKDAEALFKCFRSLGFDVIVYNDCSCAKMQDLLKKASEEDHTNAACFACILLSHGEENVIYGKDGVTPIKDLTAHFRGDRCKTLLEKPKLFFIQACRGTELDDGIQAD
T3 sequence (P55210 207-303 limits assumed): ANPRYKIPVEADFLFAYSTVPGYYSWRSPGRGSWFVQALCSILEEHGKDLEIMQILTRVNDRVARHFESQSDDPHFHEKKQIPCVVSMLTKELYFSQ

caspase-3 [5] = target: T2, caspase-3; experiment: caspase-3 cleavage of protein substrates PAK2 and PARP, metal panel; assay type: biochemical
caspase-7 [6] = target: T3, caspase-7; experiment: caspase-7 cleavage of fluorogenic tetrapeptide substrate DEVD-AMC; assay type: biochemical
[7] = read-out: KD for zinc; cited from earlier work
caspase-8 [8] = target: T1, caspase-8; experiment: Fluozin-3 competition zinc affinity; assay type: binding; conditions: competition with Fluozin-3
Outline: (§1)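 Caspase titrated into reactions holding a constant amount of zinc and the fluorescent zinc indicator Fluozin-3. Each reaction was left to reach equilibrium, then Fluozin-3 fluorescence was read, with signal falling as caspase competed for zinc. Mean ± SEM from three experiments on three separate days.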

caspase-3 [9] = target: T2, caspase-3; experiment: zincon colorimetric zinc-binding stoichiometry; conditions: zincon absorbance at 620 nm
Outline: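 Caspase-3 and -7 were tested alone or with the active site occupied by zVAD; caspase-8 wild type and C360A were also tested. Mean ± SEM from three experiments on three separate days.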

caspase-3 [10] = target: T2, caspase-3; experiment: Fluozin-3 competition zinc affinity; assay type: binding; conditions: competition with Fluozin-3
Outline: as §1

caspase-6 [11] = target: T4, caspase-6 (Homo sapiens, UniProt P55212); experiment: caspase-6 cleavage of preferred fluorogenic tetrapeptide substrate; assay type: biochemical
T4 sequence (P55212 24-179 limits assumed): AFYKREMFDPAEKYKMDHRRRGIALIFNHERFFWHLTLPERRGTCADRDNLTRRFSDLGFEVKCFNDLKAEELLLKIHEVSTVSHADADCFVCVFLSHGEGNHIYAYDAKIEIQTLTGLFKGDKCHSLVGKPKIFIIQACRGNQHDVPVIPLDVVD
T4 sequence (P55212 194-293 limits assumed): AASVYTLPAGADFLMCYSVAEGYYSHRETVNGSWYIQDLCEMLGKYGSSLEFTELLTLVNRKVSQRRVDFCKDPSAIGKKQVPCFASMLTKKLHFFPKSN

caspase-3 [12] = target: T2, caspase-3; conditions: cited from earlier work
caspase-6 [13] = target: T4, caspase-6; experiment: Fluozin-3 competition zinc affinity; assay type: binding; conditions: competition with Fluozin-3
Outline: as §1

caspase-8 [14] = target: T1, caspase-8; experiment: size exclusion chromatography of caspase-8 oligomeric state; conditions: SEC after incubation
Outline: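 Oligomeric state of caspase-8 was resolved by size-exclusion chromatography into dimer and monomer peaks. Protein was run alone, after incubation with zVAD-FMK, or after inhibitor incubation followed by increasing zinc. Peak fractions were quantified as mean ± SEM from three experiments on three separate days.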

caspase-6 [15] = target: T4, caspase-6; conditions: read-out: IC50 (unbuffered); cited from earlier work
[16] = tested on: caspase-7 variant H131A/C171A; experiment: activity of caspase-7 variant in absence and presence of ZnCl2; assay type: biochemical; conditions: presence vs absence of ZnCl2
[17] = metal panel, peptide substrate DEVD-AMC
[18] = panel of biologically relevant metals
[19] = read-out: IC50 Values Unbuffered, total zinc, no zinc buffer, 10 nM caspase
[20] = zinc buffered (NTA), mixed model of inhibition, global fit

- Tm increase (caspase-8 wild-type): 27 °C
- TM Values, Wild Type (caspase-8 wild-type): 75.5 ± 0.3 °C
- TM Values, C360A (caspase-8 C360A): 46.4 ± 0.2 °C
Structure (SMILES): CC[C@H](C)[C@H](NC(C)=O)C(=O)N[C@@H](CCC(=O)O)C(=O)N[C@H](C(=O)N[C@H](C=O)CC(=O)O)[C@@H](C)O [Ac-IETD-CHO, acetyl-Ile-Glu-Thr-Asp-aldehyde, reference compound] (Ac-IETD-aldehyde)

Structure (SMILES): [Cd] [Cadmium, cadmium]
- activity remained (caspase-8 [1]; metal panel, peptide substrate LEHD-AMC): 12%
- effect on cleavage of procaspase-7 (C186A) (caspase-8 [2]): minor impact
- activity remained (caspase-3 [3]; [17]): 39%
- effect on cleavage of protein substrate PAK2 (caspase-7 [4]): had an inhibitory effect
- effect on cleavage of protein substrate PARP (caspase-3 [5]): inhibitory effect
- activity remained (caspase-7 [6]; [17]): 84%

- effect on cleavage of procaspase-7 (C186A) (caspase-8 [2]): minor impact
- effect on cleavage of protein substrate PAK2 (caspase-3 [5]): did not observe
- effect on Tm of caspase-8 C360A (caspase-8 C360A): failed to significantly alter
Structure (SMILES): [Cu] [Copper, copper]

Structure (SMILES): COc1ccc(N(CC(=O)O)CC(=O)O)c(OCCOc2cc(-c3c4cc(F)c(=O)cc-4oc4cc(O)c(F)cc34)ccc2NCC(=O)O)c1 [Fluozin-3]
- Kd [7]: 0.015 µM

Structure (SMILES): [Zn+2] [Zinc, zinc]
- effect on peptide substrate cleavage (caspase-8 [1]; [18]): inhibited
- IC50 (caspase-8 [1]; [19]): 367 ± 38 nM
- Ki (caspase-8 [1]; [20]): 4.3 nM
- zinc affinity (KD via Cheng-Prusoff) (caspase-8 [8]): low nanomolar affinity
- effect on cleavage of procaspase-7 (C186A) (caspase-8 [2]): significant impact
- zincs bound per caspase monomer (stoichiometry) (caspase-3 [9]): three
- zinc affinity (KD via Cheng-Prusoff) (caspase-3 [10]): low nanomolar affinity
- IC50 (caspase-6 [11]; [19]): 4.53 ± 1.1 µM
- Ki (caspase-6 [11]; zinc buffered (NTA), assumed noncompetitive): 2.6 nM
- effect on peptide substrate cleavage (caspase-3 [3]; [18]): inhibited
- IC50 (caspase-3 [3]; [19]): 104 ± 26 nM
- Ki (caspase-3 [3]; [20]): 6.9 nM
- zinc concentration at which caspase-3 is inhibited (caspase-3 [12]): ≥ 1.7 nM
- effect on cleavage of protein substrate PARP (caspase-3 [5]): inhibitory effect
- destabilization of caspase-8 C360A (Tm decrease) (caspase-8 C360A): 5 °C
- effect on peptide substrate cleavage (caspase-7 [6]; [18]): inhibited
- IC50 (caspase-7 [6]; [19]): 1580 ± 750 nM
- Ki (caspase-7 [6]; zinc buffered (citrate), mixed model of inhibition, global fit): 76.1 nM
- zinc affinity (KD via Cheng-Prusoff) (caspase-6 [13]): low nanomolar affinity
- caspase-8 eluting as dimer (caspase-8 [14]): 10%
- caspase-8 eluting as monomer (caspase-8 [14]): 90%
- IC50 (caspase-6 [15]): 4.5 µM

Structure (SMILES): O=C(O)c1ccccc1NN=C(N=Nc1cc(S(=O)(=O)O)ccc1O)c1ccccc1 [Zincon]
- Kd [7]: 12 µM

Structure (SMILES): [Cl-].[Cl-].[Zn+2] [ZnCl2]
- inhibition of variant activity [16]: inhibited by zinc in a similar fashion to wild-type
- destabilization of caspase-8 (Tm decrease) (caspase-8 wild-type): approximately 3 °C
- TM Values, Wild Type (caspase-8 wild-type): 44.5 ± 0.4 °C
- effect on cleavage of protein substrate PAK2 (caspase-7 [4]): inhibited
- effect on cleavage of protein substrate PAK2 (caspase-3 [5]): completely inhibited
- destabilization of caspase-8 C360A (Tm decrease) (caspase-8 C360A): 5 °C
- TM Values, C360A (caspase-8 C360A): 41.5 ± 0.9 °C

Structure (SMILES): O=S(=O)([O-])[O-].[Zn+2] [ZnSO4]
- destabilization of caspase-8 (Tm decrease) (caspase-8 wild-type): approximately 3 °C
- TM Values, Wild Type (caspase-8 wild-type): 44.8 ± 0.3 °C
- effect on cleavage of protein substrate PAK2 (caspase-7 [4]): inhibited
- effect on cleavage of protein substrate PAK2 (caspase-3 [5]): completely inhibited
- destabilization of caspase-8 C360A (Tm decrease) (caspase-8 C360A): 5 °C
- TM Values, C360A (caspase-8 C360A): 41.6 ± 0.6 °C

- effect on Tm of caspase-8 C360A (caspase-8 C360A): failed to significantly alter
Structure (SMILES): [Ca+2] [calcium]

Structure (SMILES): [Co] [cobalt]
- effect on cleavage of protein substrate PAK2 (caspase-3 [5]): did not observe

- effect on Tm of caspase-8 C360A (caspase-8 C360A): failed to significantly alter
Structure (SMILES): [Fe] [iron]

- inhibition of caspase activity (caspase-3 [3]; two-hour incubation): completely inhibited
- inhibition of caspase activity (caspase-7 [6]; two-hour incubation): completely inhibited
- caspase-8 eluting as dimer (caspase-8 [14]): 63%
- caspase-8 eluting as monomer (caspase-8 [14]): 37%
Structure (SMILES): CC(NC(=O)C(NC(=O)OCc1ccccc1)C(C)C)C(=O)NC(CC(=O)O)C(=O)CF (stereo not drawn) [zVAD-FMK, carbobenzoxy-Val-Ala-Asp-fluoromethylketone, reference compound] (Cbz-Val-Ala-Asp-CH2F; configuration not given here)
